Compounds with a hit are over-represented: about 1.8% of the library has one in this group of screens.
proCasp3 act: activators of human procaspase-3 D3A mutant, primary screen, biochemical, absorbance, PC-3 D3A mutant, single concentration | Caspase-3 (Homo sapiens), P42574 | recombinant procaspase-3 D3A, Ac-DEVD-pNA absorbance 405 nm | activation, % at 8.5 µM | 330,000 compounds, 0.11% hits;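 active = activation above the mean of all tested compounds plus 3 SD, cut at about 21% in these data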;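 also: 0% = DMSO alone and 100% = DMSO wells spiked with extra 5 µM PC-3 D3A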
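Test system: Procaspase-3 D3A mutant; medium: Zinc-free HEPES/NaCl buffer with 0.01% Triton X-100 at pH 7.4; reagent: DEVD-pNA substrate; doses: one concentration, 8.5 µM nominal, 0.8% DMSO; times: 1 h preincubation plus 2 h reaction at 25 °C; signal: Epi-absorbance at 405 nm of released p-nitroaniline, 0 and 120 min; replicates: singlicate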
EBNA-1 inh: EBNA-1 DNA-binding inhibitors, primary screen, biochemical, fluorescence polarization; inhibition, % at 14.8 µM; 300,000 compounds, 0.34% hits; in the data active = inhibition above about 28%
GSTO1 inh: inhibitors of recombinant GSTO1, primary screen, counter-screen for RBBP9 inhibitor project, biochemical, fluorescence polarization; Glutathione S-transferase omega-1 (Homo sapiens), P78417; activity-based probe fluorescence polarization; inhibition, % at 5.96 µM; 300,000 compounds, 1.1% hits; AID 1974, 2009;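 active = inhibition above the campaign mean inhibition plus 3 SD, cut at about 35% in these data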;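 also: 0% = GSTO1-1 with DMSO and 100% = wells lacking GSTO1-1 enzyme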
procasp7 counter: procaspase-7 activators, primary screen, counter-screen for procaspase-3 activator project, biochemical, absorbance, HTS, human | Caspase-7 (Homo sapiens), P55210 | recombinant procaspase-7, Ac-DEVD-pNA absorbance 405 nm; D23A/D198A/D206A triple mutant, cannot self-cleave; scale: DMSO 0, 5 µM enzyme 100 | activation, % at 8.5 µM | 330,000 compounds, 0.093% hits;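 active = percent activation above the screen-wide mean plus 3 SD, cut at about 25% in these data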
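Assay system: Uncleavable procaspase-7 mutant enzyme | Input: 2 µM procaspase-7 mutant as dispensed | Timing: 1 h compound preincubation, 2 h substrate cleavage, 25 °C | Repeats: One well per compound | Control set: DMSO wells as 0%, DMSO with 5 µM added PC-7 as 100% | Technique: Epi-absorbance of released pNA at 405 nm, two timepoints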
Apaf1 inhib: inhibitors of human Apaf-1 apoptosome, primary screen, biochemical, DEVD-Rh110 fluorescence, uHTS. AID 489030, 2010. Apoptotic protease-activating factor 1 (Homo sapiens), O14727. 330,000 compounds, 0.71% hits. inhibition, % at 20 µM. reconstituted apoptosome caspase-3 activity; active = inhibition of at least 40% at 20 µM;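 also: plate controls were DMSO wells for no effect and DEVD-CHO caspase inhibitor wells for full effect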
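Assay system: Apoptosome proteins | Medium: pH 7.5 Hepes buffer with CHAPS, BSA, DTT | Also added: Cytochrome c and DEVD-Rh110 substrate | Times: 30 min plus 50 min, RT | Detection: Rhodamine 110 fluorescence at Ex 480/Em 540 nm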
ZTA DNA inh: counter-screen for EBNA-1 inhibitors: inhibitors of Epstein-Barr virus ZTA; P03206; 320,000 compounds, 0.15% hits; ZTA-DNA binding, fluorescence polarization; inhibition, % at 11 µM; AID 2234; in the data active = inhibition above about 33%
GSTO1 inh conf: GSTO1 inhibitor hit confirmation, counter-screen for RBBP9 inhibitor project, biochemical, fluorescence polarization, triplicate | 2,400 compounds, 54% hits | AID 2176, 2009 | shares compounds with GSTO1 inh | recombinant GSTO1, probe fluorescence polarization | inhibition, % at 5.96 µM;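 active = inhibition above the primary screen's cutoff, its mean inhibition plus 3 SD, cut at about 35% in these data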;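 also: loss of polarization as inhibitors block binding of rhodamine sulfonate ester activity probe; 0% = GSTO1 with DMSO and 100% = wells lacking GSTO1 enzyme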
Zta DNA confirm: EBV Zta binding to ZRE DNA, inhibitors, confirmation, biochemical, fluorescence polarization, triplicate; AID 2361, 2010; inhibition, % at 11.1 µM; shares compounds with ZTA DNA inh; 320 compounds, 30% hits;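 active = mean inhibition across triplicate runs above the hit threshold derived for the original primary screen, cut at about 33% in these data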;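 also: 0% = Zta with DMSO and 100% = wells lacking Zta protein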
EBNA-1 counter: EBNA-1 DNA-binding inhibition, counter-screen for ZTA inhibitor project, biochemical, fluorescence polarization | shares compounds with ZTA DNA inh | inhibition, % at 14.8 µM | 320 tested, under 10 active
proCasp7 act trip: procaspase-7 activators, counter-screen for procaspase-3 activator project, biochemical, absorbance, triplicate, human | activation, % at 8.5 µM | recombinant procaspase-7, Ac-DEVD-pNA absorbance; asp23/198/206-to-Ala mutant, cannot self-cleave | 210 tested, under 10 active | AID 488941, 2010 | shares compounds with proCasp3 act;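 active = mean activation above a set limit taken from an earlier procaspase-7 screen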;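 also: 0% = DMSO wells and 100% = DMSO plus 5 µM procaspase-7 enzyme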
proCasp3 confirm: activators of human procaspase-3 D3A mutant, confirmation, biochemical, absorbance, PC-3 D3A mutant, triplicate; shares compounds with proCasp3 act; recombinant PC-3 D3A, Ac-DEVD-pNA absorbance 405 nm; 100% is higher-enzyme control; activation, % at 8.5 µM; 210 compounds, 10% hits; AID 488954, 2010;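 active = mean activation above a set limit carried over from the earlier primary screen, cut at about 22% in these data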
Apaf-1 inh conf2: Apaf-1 inhibitors, single-dose retest, confirmation, biochemical, fluorescence, DEVD-Rh110, 20 µM. shares compounds with Apaf1 inhib. inhibition, % at 20 µM. 1,800 compounds, 25% hits. AID 504614, 2011. reconstituted apoptosome, caspase-3 DEVD-Rh110 fluorescence;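 active = mean inhibition of at least 40% at 20 µM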;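 also: plate controls were DMSO wells for no effect and DEVD-CHO caspase inhibitor control wells for full effect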
Rh110 quench: Rh110 fluorescence interference by putative Apaf-1 inhibitors, confirmation, artefact control for Apaf-1 inhibitor project, biochemical, 20 µM; shares compounds with Apaf1 inhib; quenched caspase reaction; activation (fluorescence interference), % at 20 µM; 1,800 tested, under 10 active; AID 504615, 2011;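 active = signal rise of 40% or more at 20 µM, treated as a fluorescence artifact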
Fluor interf inh: fluorescence interference of Apaf-1 inhibitor hits, dose response, artefact control for Apaf-1 inhibitor project; fluorescence interference counterscreen, Apaf-1 assay format; IC50, µM; AID 588538, 2011; 460 tested, under 10 active; shares compounds with Apaf1 inhib
An asterisk follows results filed as active; x = no result shown. Unless noted, no rule for the calls is given here.

SMILES	proCasp3 act	EBNA-1 inh	GSTO1 inh	procasp7 counter	Apaf1 inhib	ZTA DNA inh	GSTO1 inh conf	others
CCN(CC)c1nc(N)c2c(N)nc3c(c2c1C#N)CC(c1ccccc1)O3 (configuration not stated)	-7	-11	4	-5	15	-6	x
O=C(O)c1ccc2c(c1)C(=O)/C(=C\c1ccco1)C2=O	-7	-4	40*	-19	30	62*	50*	Zta DNA confirm=63*;EBNA-1 counter=9
Cc1ccc(S(=O)(=O)N/N=C/c2ccccc2O)cc1[N+](=O)[O-]	2	-7	-5	4	-6	1	x
O=C(COC(=O)/C=C/c1ccc(Cl)cc1Cl)Nc1ccc2c(c1)OCCO2	5	10	0	10	-7	14	x
O=C(O)CC1S/C(=N/N=C/c2ccc(-c3ccccc3[N+](=O)[O-])o2)NC1=O (configuration not stated)	-1	4	62*	1	73*	6	9	Apaf-1 inh conf2=21;Rh110 quench=2
N#CC(c1nc2ccccc2nc1N1CCCC1)S(=O)(=O)c1ccccc1 (configuration not stated)	-8	3	53*	-26	64*	2	56*	Apaf-1 inh conf2=13;Rh110 quench=3
COc1ccc(CCC(=O)OCC(=O)NC(=O)c2ccc(Cl)cc2)cc1	7	x	x	-2	5	x	x
COc1ccc(Br)cc1CNc1ccc(O)cc1	-4	-1	86*	-16	95*	40*	6	Zta DNA confirm=-5;EBNA-1 counter=0;Apaf-1 inh conf2=19;Rh110 quench=5
CC(=O)OCCCNc1cc(Sc2nc3ccccc3s2)c2nonc2c1[N+](=O)[O-]	-12	0	45*	-17	96*	-22	7	Apaf-1 inh conf2=29;Rh110 quench=1
Cc1coc2cc3oc(=O)c(CCC(=O)N4CCC(C(=O)O)(c5ccccc5)CC4)c(C)c3cc12	7	-11	10	3	-9	6	x
CCN(CC)S(=O)(=O)c1ccc(NC(=O)CCN2C(=O)C3CC=CCC3C2=O)cc1 (configuration not stated)	3	x	x	4	0	2	x
CC1=NN(c2ccc(C(F)(F)F)cn2)C(=O)C1	-3	4	44*	0	62*	6	30	Apaf-1 inh conf2=61*;Rh110 quench=-4;Fluor interf inh=>100
CC(=O)Oc1cccc2c1C(=O)c1c(OC(C)=O)cc(C(=O)O)cc1C2=O	26*	-13	56*	16	2	4	33	proCasp7 act trip=17;proCasp3 confirm=32*
CCOc1ncccc1C(=O)Nc1ccc(S(=O)(=O)N2CC(C)CC(C)C2)cc1 (configuration not stated)	4	x	x	3	-1	x	x
CCCCN(C(=O)c1ccc2c(c1)OCCO2)c1c(N)n(CC(C)C)c(=O)[nH]c1=O	5	-1	7	15	-1	1	x
CCOc1ccccc1O[C@H](c1ccccc1)[C@H]1CNCCO1	1	6	1	0	9	8	x
Cc1ccccc1-c1cc2c(nn1)-c1ccccc1C2=O	-7	4	75*	8	97*	-3	70*	Apaf-1 inh conf2=61*;Rh110 quench=-7;Fluor interf inh=>100
CC1(OC(=O)C2CCCC2)C(=O)C=C2C=C(c3ccsc3)N(CCCCO)C=C2C1=O (configuration not stated)	3	0	44*	-17	54*	-6	6	Apaf-1 inh conf2=36;Rh110 quench=0
CC(=O)C1=C(C)OC2(O)c3ccccc3C(=O)C12O (configuration not stated)	-8	6	72*	-6	93*	-13	80*	Apaf-1 inh conf2=90*;Rh110 quench=4;Fluor interf inh=>100
Cc1ccc(C)c(S(=O)(=O)C(C#N)c2nc3ccccc3nc2N2CCCC2)c1 (configuration not stated)	-4	-2	66*	-15	87*	-7	31	Apaf-1 inh conf2=12;Rh110 quench=1
CCn1ccnc1CNC(=O)c1ccc2oc(CCCc3ccccc3)nc2c1	-7	-3	-4	8	0	13	x
CC(C)N(C(=O)Nc1ccc2nsnc2c1)C(C)C	-34	-10	98*	-40	97*	74*	77*	Zta DNA confirm=9;EBNA-1 counter=5;Apaf-1 inh conf2=96*;Rh110 quench=0;Fluor interf inh=>100
O=C(COC(=O)c1ccc([N+](=O)[O-])s1)c1ccc[nH]1	-11	x	x	-30	33	x	x
CC(=O)Oc1ccc(-c2cc3c(OC(C)=O)cc(OC(C)=O)cc3oc2=O)cc1	52*	5	44*	9	-5	9	11	proCasp7 act trip=-21;proCasp3 confirm=-14
Cc1ccccc1Cn1c(=O)n(-c2ccccc2)c(=O)c2ccc(C(=O)NCc3ccco3)cc21	3	12	-1	-2	-20	14	x
Cc1ccccc1-n1c(SCC(=O)c2cc(C)n(C)c2C)nnc1-c1cccnc1	-4	-3	4	2	-9	11	x

Screens (PubChem)
